Bioassay records (PubChem)
SENP8 block-1 – human SENP8 protease inhibitors, primary screen, biochemical, fluorescence, Nedd8 protein substrate, uHTS. recombinant SENP8. inhibition, % at 20 µM. AID 602440, 2012. hit rate 0.64% among 360,000. Sentrin-specific protease 8 (Homo sapiens), Q96LD8; in the data active means inhibition mostly above about 40%, no sharp cut-off; inactive means mostly below about 27%
SENP8 block-2 – SENP8 protease inhibitors, primary screen, biochemical, luminescence; AID 2540, 2010; Sentrin-specific protease 8 (Homo sapiens), Q96LD8; purified SENP8, Z-RLRGG-aminoluciferin cleavage; inhibition, % at 10 µM; hit rate 1.2% among 330,000; in the data active means inhibition above about 50%
Apaf1 inhib – inhibitors of human Apaf-1 apoptosome, primary screen, biochemical, DEVD-Rh110 fluorescence, uHTS; Apoptotic protease-activating factor 1 (Homo sapiens), O14727; reconstituted apoptosome caspase-3 activity; inhibition, % at 20 µM; hit rate 0.71% among 330,000; AID 489030, 2010; active means inhibition of at least 40% at 20 µM;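 further: plate controls were DMSO wells for no effect and DEVD-CHO caspase inhibitor wells for full effect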
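Assay system: Apoptosome proteins | Medium: pH 7.5 Hepes buffer with CHAPS, BSA, DTT | Also added: Cytochrome c and DEVD-Rh110 substrate | Times: 30 min plus 50 min, RT | Detection: Rhodamine 110 fluorescence at Ex 480/Em 540 nm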
SENP7 inh – SENP7 protease inhibitors, primary screen, biochemical, luminescence, uHTS | Sentrin-specific protease 7 (Homo sapiens), Q9BQF6 | recombinant SENP7, Z-RLRGG-aminoluciferin luminescence, 40 min | inhibition, % at 5 µM | hit rate 1.5% among 330,000 | AID 434973, 2010;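 active means inhibition above about 50% at the single test dose, limit read from the data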;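 further: plate controls were DMSO with enzyme for no effect and no enzyme buffer wells for full effect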
Target sequence (Q9BQF6 706-1050 limits assumed): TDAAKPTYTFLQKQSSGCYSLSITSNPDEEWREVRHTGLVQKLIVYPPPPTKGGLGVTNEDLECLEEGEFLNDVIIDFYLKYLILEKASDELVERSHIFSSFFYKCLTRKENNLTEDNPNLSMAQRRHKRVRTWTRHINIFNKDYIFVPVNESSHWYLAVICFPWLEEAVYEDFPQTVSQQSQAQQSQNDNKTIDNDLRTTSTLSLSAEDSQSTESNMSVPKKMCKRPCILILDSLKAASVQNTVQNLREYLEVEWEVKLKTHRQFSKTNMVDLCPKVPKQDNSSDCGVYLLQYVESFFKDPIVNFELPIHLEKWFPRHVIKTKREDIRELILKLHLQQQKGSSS
SENP6 block – SENP6 protease inhibitors, primary screen, biochemical, luminescence, uHTS; Recombinant SENP6 catalytic domain, aminoluciferin luminescence; AID 2599, 2010; hit rate 1.8% among 330,000; inhibition, % at 10 µM;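 active means inhibition above about 50% at the single tested dose, limit read from the data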;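 further: plate controls were DMSO wells with enzyme for no effect and DMSO wells lacking enzyme for full effect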
UBC13 inh – UBC13 polyubiquitin chain formation inhibitors, primary screen, biochemical, TR-FRET, uHTS. inhibition, % at 20 µM. hit rate 0.47% among 330,000. Ubiquitin-conjugating enzyme E2 N (Homo sapiens), P61088; in the data active means inhibition above about 45%, passing the limit was not always enough
SENP8 confirm – SENP8 protease inhibitors, retest, confirmation, biochemical, luminescence, single concentration | shares compounds with SENP7 inh | Recombinant SENP8, Z-RLRGG-aminoluciferin luminescence, 60 min | inhibition, % at 12.5 µM | hit rate 40% among 6,200;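 active means mean inhibition across replicates above about 50%, limit read from the data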
SENP6 confirm – SENP6 protease inhibitors, confirmation, biochemical, luminescence, single concentration; recombinant SENP6, Z-RLRGG-aminoluciferin luminescence; AID 488915, 2010; inhibition, % at 12.5 µM; shares compounds with SENP7 inh; hit rate 58% among 6,200
SENP7 confirm – SENP7 protease inhibitors, retest, confirmation, biochemical, luminescence, single concentration. shares compounds with SENP7 inh. recombinant SENP7, Z-RLRGG-aminoluciferin luminescence, 40 min. inhibition, % at 12.5 µM. hit rate 69% among 6,200. AID 488917, 2010
Casp3 select – caspase-3 protease inhibitors, confirmation, selectivity assay for SENP inhibitor project, biochemical, single concentration; shares compounds with SENP7 inh; purified caspase-3, Z-DEVD-aminoluciferin luminescence, 60 min; inhibition, % at 12.5 µM; hit rate 60% among 6,200;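 active means mean inhibition above about 50%, limit read from the data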;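 further: plate controls were enzyme with DMSO for no effect and wells without caspase-3 for full effect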
Target sequence (P42574 28-227 limits assumed): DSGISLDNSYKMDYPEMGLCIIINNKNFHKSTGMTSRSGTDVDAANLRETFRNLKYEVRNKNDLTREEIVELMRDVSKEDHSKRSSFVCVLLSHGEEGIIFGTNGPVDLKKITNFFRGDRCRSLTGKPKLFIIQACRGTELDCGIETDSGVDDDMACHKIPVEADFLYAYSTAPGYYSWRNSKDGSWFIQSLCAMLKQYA
Luc interf – counter-screen for SENP inhibitors: luminescence interference; shares compounds with SENP7 inh; Pre-incubated SENP8/Z-RLRGG-aminoluciferin, luciferase luminescence interference; inhibition, % at 12.5 µM; hit rate 39% among 6,200; AID 488919;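 active means mean inhibition above about 50% when retested at one dose, limit read from the data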;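 further: plate controls were DMSO wells with completed reaction for no effect and substrate without enzyme for full effect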
* marks the source's active call; other numbers are inactive results. Rows were chosen to be rich in hits. Some 3% of all compounds tested hit in one or more screens of this group.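 How the source made its calls, unless noted: active means mean inhibition above about 50% in the one-dose retest (limit read from the data); inactive means the rest.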

COc1ccc(C(=O)N/C(=C/c2ccc(Cl)cc2)C(=O)Nc2ccc(C(=O)O)cc2)cc1 was read as SENP8 block-1 20, SENP8 block-2 0, Apaf1 inhib 2, SENP7 inh 1, SENP6 block 3 and UBC13 inh -3.
Screening COc1cc(OC)cc(C(=O)Nc2ccc3c(c2)OCCO3)c1 returned SENP8 block-1 14, SENP8 block-2 92*, Apaf1 inhib -11, SENP7 inh 96*, SENP6 block 98*, UBC13 inh 12, SENP8 confirm -4, SENP6 confirm 95*, SENP7 confirm 102*, Casp3 select 96* and Luc interf 95*.
COc1cc(/C=C2\SC(=S)N(Nc3ccccc3)C2=O)ccc1O was read as SENP8 block-1 52*, SENP8 block-2 89*, Apaf1 inhib 11, SENP7 inh 72*, SENP6 block 93*, UBC13 inh -114, SENP8 confirm 95*, SENP6 confirm 96*, SENP7 confirm 100*, Casp3 select 78* and Luc interf 94*.
`CCOC(=O)c1c(NC(=O)CSc2ncnc3[nH]ncc23)sc2c1CCC(C)C2` (centres undefined) gave SENP8 block-1 -5, SENP8 block-2 -9, Apaf1 inhib 5, SENP7 inh -6, SENP6 block -15 and UBC13 inh 3.
`O=C(NCc1ccccc1Cl)[C@@H]1CCCN1S(=O)(=O)c1ccc(Cl)cc1` gave SENP8 block-1 26, SENP8 block-2 1, Apaf1 inhib 11, SENP7 inh 9, SENP6 block 1 and UBC13 inh 12.
CN1CCN(C(=O)C2CCN(S(=O)(=O)c3cnc[nH]3)CC2)CC1 was read as SENP8 block-1 27, SENP8 block-2 2, Apaf1 inhib -1, SENP7 inh 4, SENP6 block 4 and UBC13 inh 5.
`CCN1CCCC1CNC(=O)C1CCN(C(=O)c2cc3sccc3n2Cc2ccc(F)cc2)CC1` (centres undefined) gave SENP8 block-1 8, SENP8 block-2 -2, Apaf1 inhib 4, SENP7 inh 4, SENP6 block -3 and UBC13 inh 26.
Screening c1nc(NCc2ccc3c(c2)OCO3)c2cc(-c3ccc4c(c3)OCCO4)ccc2n1 returned SENP8 block-1 -496, SENP8 block-2 -1, Apaf1 inhib 21, SENP7 inh 6, SENP6 block -5 and UBC13 inh 4.
`Cc1ccc(C(=O)O)c(C(=O)Nc2nc3ccccc3s2)c1` gave SENP8 block-1 16, SENP8 block-2 67*, Apaf1 inhib -3, SENP7 inh -2, SENP6 block 69*, UBC13 inh 5, SENP8 confirm 90*, SENP6 confirm 91*, SENP7 confirm 100*, Casp3 select 95* and Luc interf 76*.
CC(C)COc1ccc(/C=C2/Sc3ccccc3C2=O)cc1 was read as SENP8 block-1 -274, SENP8 block-2 94*, Apaf1 inhib 24, SENP7 inh 95*, SENP6 block 96*, UBC13 inh -22, SENP8 confirm 4, SENP6 confirm 22, SENP7 confirm 23, Casp3 select 16 and Luc interf 12.
Cc1ccc(CNC(=O)C2CCCN2C(=O)Nc2ccccc2)cc1 (centres undefined) was read as SENP8 block-1 12, SENP8 block-2 14, Apaf1 inhib 2, SENP7 inh 2, SENP6 block -3 and UBC13 inh 0.
`COc1ccc(C=C2Cc3ccccc3C2=O)cc1` gave SENP8 block-1 -284.
Screening CC(C)C1Oc2ccccc2C(=O)N(CC(=O)c2ccc3c(c2)OCCO3)C1=O (centres undefined) returned SENP8 block-1 4, SENP8 block-2 -20, Apaf1 inhib 12, SENP7 inh 56*, SENP6 block 16, UBC13 inh -1, SENP8 confirm 2, SENP6 confirm 6, SENP7 confirm 13, Casp3 select 26 and Luc interf -4.
`COc1ccc(C(=O)N=c2sc3ccccc3n2C)cc1` gave SENP8 block-1 -433, SENP8 block-2 69*, Apaf1 inhib -6, SENP7 inh 77*, SENP6 block 1, UBC13 inh 20, SENP8 confirm 15, SENP6 confirm 23, SENP7 confirm 24, Casp3 select 17 and Luc interf 9.
Screening OC(c1cc(-c2ccc(C(F)(F)F)cc2)nc(C(F)(F)F)c1)C1CCCCN1 (centres undefined) returned SENP8 block-1 20, SENP8 block-2 -4, Apaf1 inhib 27, SENP7 inh 7, SENP6 block 5 and UBC13 inh 43.
For O=C(N/N=C/c1ccc2c(c1)OCO2)c1ccccn1 the results were SENP8 block-1 -87, SENP8 block-2 70*, Apaf1 inhib -24, SENP7 inh 92*, SENP6 block 80*, UBC13 inh -9, SENP8 confirm 4, SENP6 confirm 68*, SENP7 confirm 90*, Casp3 select 85* and Luc interf 33.
`O=[N+]([O-])c1ccc2nc(-c3ccncc3)[nH]c2c1` gave SENP8 block-1 20, SENP8 block-2 64*, Apaf1 inhib -9, SENP7 inh 51*, SENP6 block 78*, UBC13 inh -3, SENP8 confirm 39, SENP6 confirm 60*, SENP7 confirm 88*, Casp3 select 86* and Luc interf 74*.
Cc1ccc(S(=O)(=O)NC2(C(F)(F)F)NC(=O)N(c3ccccc3F)C2=O)cc1 (centres undefined) was read as SENP8 block-1 13, SENP8 block-2 6, Apaf1 inhib -3, SENP7 inh 6, SENP6 block -9 and UBC13 inh 7.
